Measurements from ChEMBL document CHEMBL1125645, “Specific bradycardic agents. 2. Heteroaromatic modifications in the side chain of specific bradycardic benzazepinones: chemistry, pharmacology, and structure-activity relationships” (1991).
The source made the active and inactive calls. The rule behind the calls is not given here.

Legend:
[1] = organism: Rattus norvegicus; test: (§1) Ratio of heart rate reduction to mean arterial blood pressure reduction; type: functional
Summary of the method: (§2)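 Selectivity parameter S: the % heart-rate reduction divided by the % mean arterial pressure reduction, both read 5 min after 5 mg/kg iv in anesthetized, ventilated male Chbb:THOM rats. Heart rate came from an ECG-triggered tachograph and pressure from a carotid cannula.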

[2] = system: Rattus norvegicus; test: Hypotensive activity was evaluated in an anesthetized rat model as percent mean aortic blood pressure(mm hg) reduction 5 min after iv injection of 5 mg/kg; type: functional, Artery
Summary of the method: (§3)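 In pentobarbital-anesthetized (50 mg/kg ip), artificially ventilated male Chbb:THOM rats (200-250 g), mean aortic pressure was measured through a carotid artery cannula connected to an electromechanical transducer. Readings were taken before and 5 min after 5 mg/kg iv. Values are % change from baseline, ± SEM.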

[3] = (§4) delta HR Ratio measured as the ratio of delta HR(20 min)/delta HR (5 min); type: functional
Summary of the method: (§5)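 Duration-of-action index: the % heart-rate reduction at 20 min divided by that at 5 min after 5 mg/kg iv. Rats were male Chbb:THOM, pentobarbital-anesthetized and ventilated, with heart rate taken from an ECG-triggered tachograph.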

[4] = system: Rattus norvegicus; test: Bradycardic activity was evaluated in an anesthetized rat model as percent heart rate(beats/min) reduction 20 min after iv injection of 5 mg/kg; type: functional
Summary of the method: (§6)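 Male Chbb:THOM rats, 200-250 g, anesthetized with pentobarbital sodium 50 mg/kg ip, with the trachea cannulated and artificial respiration given. Heart rate was recorded continuously by an ECG-triggered beat-to-beat tachograph before and at 5 and 20 min after a single iv injection of 5 mg/kg. Values are % change from pre-dose, reported ± SEM.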

[5] = system: Rattus norvegicus; test: Bradycardic activity was evaluated in an anesthetized rat model as percent heart rate(beats/min) reduction 5 min after iv injection of 5 mg/kg; type: functional; summary of the method: as §6
[6] = system: Rattus norvegicus; test: Bradycardic activity was evaluated in an anesthetized rat model as percent heart rate(beats/min) reduction 5 min after iv injection of 5 mg/kg of the compound; NA=Not active; type: functional, organism-based; parameters: dose 5 mg/kg; summary of the method: as §6
[7] = system: Rattus norvegicus; test: Bradycardic activity was evaluated in an anesthetized rat model as percent heart rate(beats/min) reduction 20 min after iv injection of 5 mg/kg of the compound; NA= Not active; type: functional, organism-based; parameters: dose 5 mg/kg; summary of the method: as §6
[8] = as §1; type: tissue-based; summary of the method: as §2
[9] = as §4; summary of the method: as §5
[10] = system: Rattus norvegicus; test: Hypotensive activity was evaluated in an anesthetized rat model as percent mean aortic blood pressure(mm hg) reduction 5 min after iv injection of 5 mg/kg of the compound; NA=Not active; type: functional, organism-based; parameters: dose 5 mg/kg; settings: Artery; summary of the method: as §3
[11] = system: Rattus norvegicus; test: Bradycardic activity was evaluated in an anesthetized rat model as percent heart rate(beats/min) reduction 20 min after iv injection of 5 mg/kg of the compound; NA=Not active; type: functional, organism-based; parameters: dose 5 mg/kg; summary of the method: as §6

| Structure (SMILES) | Selectivity [1] | Delta MAP [2] [%] | Ratio [3] | Delta HR [4] [%] | Delta HR [5] [%] | Delta HR [6] | Delta HR [7] | Selectivity [8] | Ratio [9] | Delta MAP [10] | Delta HR [11] |
| --- | --- | --- | --- | --- | --- | --- | --- | --- | --- | --- | --- |
| COc1cc2c(cc1OC)CC(=O)N(CCCN(C)CCc1cn(C)cn1)CC2 | 1 | -10 | 1.1 | -11 | -10 |  |  |  |  |  |  |
| COc1cc2c(cc1OC)CC(=O)N(CCCN(C)CCc1c[nH]cn1)CC2 |  | -11 |  |  |  | inactive | inactive |  |  |  |  |
| COc1cc2c(cc1OC)CC(=O)N(CCCN(C)CCc1c[nH]c3c(C)cccc13)CC2 |  | -26 |  | -44 | -50 |  |  | 1.9 | 0.88 |  |  |
| COc1cc2c(cc1OC)CC(=O)N(CCCN(C)CCn1ccnc1)CC2 |  |  |  |  |  | inactive |  |  |  | inactive | inactive |
| COc1ccc2c(CCN(C)CCCN3CCc4cc(OC)c(OC)cc4CC3=O)csc2c1 | 1.3 | -52 | 0.89 | -60 | -67 |  |  |  |  |  |  |
| COc1cc2c(cc1OC)CC(=O)N(CCCN(C)CCc1scnc1C)CC2 |  |  |  |  |  | inactive |  |  |  | inactive | inactive |
